For test [1], the target named is T1, Interleukin-1 receptor-associated kinase 3 (Homo sapiens) (UniProt Q9Y616).
T1 sequence (whole entry): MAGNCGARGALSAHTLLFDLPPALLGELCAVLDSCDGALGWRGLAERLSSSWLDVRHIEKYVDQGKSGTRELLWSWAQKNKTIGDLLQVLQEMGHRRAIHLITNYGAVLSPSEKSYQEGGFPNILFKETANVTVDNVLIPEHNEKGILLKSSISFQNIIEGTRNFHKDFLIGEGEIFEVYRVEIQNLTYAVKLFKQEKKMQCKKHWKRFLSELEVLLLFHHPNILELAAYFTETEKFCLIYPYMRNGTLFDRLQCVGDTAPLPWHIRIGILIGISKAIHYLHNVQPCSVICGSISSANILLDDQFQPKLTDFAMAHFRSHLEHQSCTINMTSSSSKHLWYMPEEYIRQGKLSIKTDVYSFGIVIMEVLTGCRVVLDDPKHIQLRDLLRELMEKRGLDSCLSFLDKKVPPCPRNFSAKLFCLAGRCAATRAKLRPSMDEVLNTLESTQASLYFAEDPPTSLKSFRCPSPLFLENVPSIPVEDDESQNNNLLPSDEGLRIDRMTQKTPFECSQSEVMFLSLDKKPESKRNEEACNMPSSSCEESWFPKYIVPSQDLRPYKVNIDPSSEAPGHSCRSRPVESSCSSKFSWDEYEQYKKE
The test can be described thus: Competitive binding affinity to IRAK3 (unknown origin) at 10 uM in presence of ATP relative to control.

The target of test [2] is T2, Ephrin type-B receptor 3 (Homo sapiens) (UniProt P54753).
T2 sequence (whole entry): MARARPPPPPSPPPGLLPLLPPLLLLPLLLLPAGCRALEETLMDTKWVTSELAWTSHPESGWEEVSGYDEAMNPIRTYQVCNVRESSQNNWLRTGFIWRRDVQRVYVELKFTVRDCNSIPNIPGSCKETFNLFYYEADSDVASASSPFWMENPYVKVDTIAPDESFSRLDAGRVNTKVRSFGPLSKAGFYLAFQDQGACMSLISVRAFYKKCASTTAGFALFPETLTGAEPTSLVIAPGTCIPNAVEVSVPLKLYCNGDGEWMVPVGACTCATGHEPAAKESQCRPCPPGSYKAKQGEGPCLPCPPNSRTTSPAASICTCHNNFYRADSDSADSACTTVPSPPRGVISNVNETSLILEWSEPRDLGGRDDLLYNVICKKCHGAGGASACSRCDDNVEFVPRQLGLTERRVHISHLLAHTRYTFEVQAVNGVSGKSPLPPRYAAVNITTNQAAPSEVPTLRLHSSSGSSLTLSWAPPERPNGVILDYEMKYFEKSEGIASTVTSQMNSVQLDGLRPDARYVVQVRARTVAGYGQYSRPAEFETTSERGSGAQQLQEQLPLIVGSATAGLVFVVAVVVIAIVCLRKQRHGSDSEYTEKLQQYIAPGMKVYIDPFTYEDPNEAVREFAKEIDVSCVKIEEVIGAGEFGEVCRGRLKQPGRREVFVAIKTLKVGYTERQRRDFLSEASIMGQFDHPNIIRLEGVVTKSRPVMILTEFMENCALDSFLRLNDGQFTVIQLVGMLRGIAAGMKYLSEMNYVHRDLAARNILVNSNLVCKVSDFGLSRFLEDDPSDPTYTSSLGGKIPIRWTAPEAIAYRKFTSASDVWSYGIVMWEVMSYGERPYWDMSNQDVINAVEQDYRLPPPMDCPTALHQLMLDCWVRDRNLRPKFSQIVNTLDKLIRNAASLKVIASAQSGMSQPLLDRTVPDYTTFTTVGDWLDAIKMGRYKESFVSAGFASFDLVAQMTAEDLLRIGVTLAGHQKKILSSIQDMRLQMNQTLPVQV
The test can be described thus: Competitive binding affinity to EPHB3 (unknown origin) at 10 uM in presence of ATP relative to control. A digest of the protocol:
(§1)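 In vitro ATP-site competition binding assay, part of profiling against a diverse panel of 128 kinases. Each compound was tested at a single concentration of 10 µM. Kinome selectivity was summarized as S15 selectivity scores.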

The target in test [3] is T3, Ephrin type-A receptor 1 (Homo sapiens) (UniProt P21709).
T3 sequence (whole entry): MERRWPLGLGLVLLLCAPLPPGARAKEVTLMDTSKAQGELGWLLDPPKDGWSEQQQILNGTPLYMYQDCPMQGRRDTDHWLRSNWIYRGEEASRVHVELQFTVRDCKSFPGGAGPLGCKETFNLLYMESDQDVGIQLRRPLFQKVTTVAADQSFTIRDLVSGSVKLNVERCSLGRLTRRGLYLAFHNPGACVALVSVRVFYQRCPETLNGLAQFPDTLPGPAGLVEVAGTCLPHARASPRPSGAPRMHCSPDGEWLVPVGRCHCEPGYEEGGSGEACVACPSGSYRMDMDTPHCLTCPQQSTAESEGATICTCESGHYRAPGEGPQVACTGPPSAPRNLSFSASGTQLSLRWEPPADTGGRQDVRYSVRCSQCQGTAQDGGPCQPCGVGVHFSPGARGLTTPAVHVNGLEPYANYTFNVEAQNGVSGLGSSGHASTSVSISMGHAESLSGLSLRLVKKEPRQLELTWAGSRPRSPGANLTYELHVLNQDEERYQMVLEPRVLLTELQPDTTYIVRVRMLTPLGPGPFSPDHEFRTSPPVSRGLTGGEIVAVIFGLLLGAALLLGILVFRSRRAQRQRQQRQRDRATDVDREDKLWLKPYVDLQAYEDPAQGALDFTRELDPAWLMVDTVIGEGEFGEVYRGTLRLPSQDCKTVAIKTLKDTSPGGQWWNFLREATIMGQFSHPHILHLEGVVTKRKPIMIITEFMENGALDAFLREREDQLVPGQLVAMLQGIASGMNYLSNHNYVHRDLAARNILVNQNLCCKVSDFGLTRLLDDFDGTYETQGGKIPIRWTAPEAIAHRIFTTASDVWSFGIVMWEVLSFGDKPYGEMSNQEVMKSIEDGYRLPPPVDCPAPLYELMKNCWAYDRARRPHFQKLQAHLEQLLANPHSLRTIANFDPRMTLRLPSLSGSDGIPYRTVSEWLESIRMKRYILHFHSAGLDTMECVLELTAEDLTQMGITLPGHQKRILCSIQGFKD
The test can be described thus: Competitive binding affinity to EPHA1 (unknown origin) at 10 uM in presence of ATP relative to control. An outline of the steps: as §1

Bounds are passed on as bounds.

This is an account of results in ChEMBL document CHEMBL2424622, “Development of amino-pyrimidine inhibitors of c-Jun N-terminal kinase (JNK): kinase profiling guided optimization of a 1,2,3-benzotriazole lead” (Bioorg Med Chem Lett, 2013).

What is called inhibition is how much of the control response was suppressed.

Regarding `O[C@H]1CC[C@H](Nc2nccc(-n3ccc4ccccc43)n2)CC1`, the inhibition in test [1] was 87%; in test [2], less than 50%; in test [3] it was less than 50%.

Turning to `O[C@H]1CC[C@H](Nc2nccc(-n3nnc4ccccc43)n2)CC1`, the figures for the inhibition in test [1], in test [2] and in test [3] were 85%, less than 50% and less than 50%, respectively.

As to `O[C@H]1CC[C@H](Nc2nccc(-n3ncc4ccccc43)n2)CC1`, the inhibition in test [1] is 88%; in test [2], less than 50%; in test [3] it was less than 50%.

With `O[C@H]1CC[C@H](Nc2nccc(-c3n[nH]c4ccccc34)n2)CC1`, the inhibition in test [2] and in test [3] was less than 50% throughout.
